Activity calls are given as the source filed them. The rule behind the calls is not given here.
Tests used:
[1] = system: Fibroblast; experiment: Effect on growth factors related gene expression in diabetic adult human primary fibroblasts assessed as FGF2 mRNA levels at 9.81 uM after 6 hrs by qPCR analysis; format: functional
In short: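 Primary human dermal fibroblasts (young or adult nondiabetic, adult diabetic donor) were treated for 6 h against a 0.1% DMSO solvent control. RNA from 320 000 cells per sample was measured by Fluidigm Biomark high-throughput qPCR. Values are fold change relative to solvent control, from four independent experiments, with SD. One-way ANOVA with Bonferroni post-test was applied.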

[2] = system: Fibroblast; experiment: Effect on chemokines related gene expression in diabetic adult human primary fibroblasts assessed as WDR26 mRNA levels at 1.96 uM after 6 hrs by qPCR analysis; format: functional
[3] = system: Keratinocyte; experiment: Effect on AQP3 mRNA expression levels in non-diabetic adult human primary keratinocytes at 9.81 uM after 6 hrs by qPCR analysis; format: functional
In short: (§1)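 Primary keratinocytes from nondiabetic young and adult and diabetic adult donors; 400 000 cells per sample, 6 h exposure at 1.96 or 9.81 μM. RNA extracted and read on a high-throughput qPCR chip. Results are fold change versus 0.1% DMSO solvent control from 5−7 independent experiments over two donors per group, SD, one-way ANOVA with Bonferroni post-test.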

[4] = target: Transforming protein RhoA (Homo sapiens) (UniProt P61586); experiment: Activation of RhoA in human diabetic primary keratinocytes at 10 nM after 3 hrs by immunoblot method
In short: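 Keratinocytes from a diabetic adult donor; incubation 3 h for RhoA, 20 min for Cdc42 and Rac1. Lysates made in glycerol/Tris pH 7.4/NaCl/NP-40/MgCl2/PMSF buffer, spun at 4 °C. Active GTP-bound form pulled down on glutathione-sepharose with GST-Rhotekin (RhoA) or GST-PAK (Cdc42, Rac1) for 1 h at 4 °C. Total and pulled-down protein read by immunoblot with ECL; n = 3.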

[5] = system: Keratinocyte; experiment: Effect on pro-inflammatory related gene expression in non-diabetic young human primary keratinocytes assessed as IL1R1 mRNA levels at 9.81 uM after 6 hrs by qPCR analysis; format: functional
[6] = system: Fibroblast; experiment: Effect on pro-inflammatory related gene expression in non-diabetic adult human primary fibroblasts assessed as IL1R1 mRNA levels at 1.96 uM after 6 hrs by qPCR analysis; format: functional
[7] = system: Keratinocyte; experiment: Effect on growth factor related gene expression in non-diabetic young human primary keratinocytes assessed as GDF15 mRNA levels at 9.81 uM after 6 hrs by qPCR analysis; format: functional
In short: (§2)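 Primary human keratinocytes (nondiabetic young or adult, diabetic adult donors) were exposed to compound for 6 h, with 0.1% DMSO as solvent control. Total RNA came from 400 000 cells per sample and was assayed on a Fluidigm Biomark high-throughput qPCR chip. Results are fold change vs solvent control, from 2−4 independent experiments on two donors per group, with SD. Groups were compared by one-way ANOVA with Bonferroni post-test.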

[8] = system: Keratinocyte; experiment: Effect on antioxidant related gene expression in non-diabetic young human primary keratinocytes assessed as SOD2 mRNA levels at 9.81 uM after 6 hrs by qPCR analysis; format: functional
[9] = system: Keratinocyte; experiment: Effect on antiinflammatory related gene expression in non-diabetic adult human primary keratinocytes assessed as NFKBIA mRNA levels at 9.81 uM after 6 hrs by qPCR analysis; format: functional; in short: as §1
[10] = system: Keratinocyte; experiment: Effect on antioxidant related gene expression in non-diabetic adult human primary keratinocytes assessed as SOD2 mRNA levels at 9.81 uM after 6 hrs by qPCR analysis; format: functional
[11] = system: Keratinocyte; experiment: Effect on pro-inflammatory related gene expression in diabetic adult human primary keratinocytes assessed as PTGS2 mRNA levels at 9.81 uM after 6 hrs by qPCR analysis; format: functional
[12] = system: Keratinocyte; experiment: Effect on chemokines related gene expression in diabetic adult human primary keratinocytes assessed as CXCL10 mRNA levels at 9.81 uM after 6 hrs by qPCR analysis; format: functional
[13] = system: Keratinocyte; experiment: Effect on MMP1 mRNA expression levels in non-diabetic adult human primary keratinocytes at 1.96 uM after 6 hrs by qPCR analysis; format: functional; in short: as §1
[14] = system: Keratinocyte; experiment: Effect on pro-inflammatory related gene expression in diabetic adult human primary keratinocytes assessed as IL1B mRNA levels at 9.81 uM after 6 hrs by qPCR analysis; format: functional
[15] = system: Keratinocyte; experiment: Effect on growth factor related gene expression in non-diabetic young human primary keratinocytes assessed as GDF15 mRNA levels at 1.96 uM after 6 hrs by qPCR analysis; format: functional; in short: as §2
[16] = system: Fibroblast; experiment: Effect on transcription factor related gene expression in non-diabetic young human primary fibroblasts assessed as JUN mRNA levels at 1.96 uM after 6 hrs by qPCR analysis; format: functional
[17] = system: Fibroblast; experiment: Effect on adhesion molecules related gene expression in non-diabetic adult human primary fibroblasts assessed as VCAM1 mRNA levels at 1.96 uM after 6 hrs by qPCR analysis; format: functional
In short: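 Dermal fibroblasts from nondiabetic adult and diabetic adult donors, exposed for 6 h at 1.96 or 9.81 μM. ICAM-1 and VCAM-1 mRNA measured by standard qRT-PCR, n = 3. Fold change versus 0.1% DMSO control, SD, one-way ANOVA with Bonferroni post-test.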

[18] = system: Fibroblast; experiment: Effect on chemokines related gene expression in non-diabetic adult human primary fibroblasts assessed as IL8 mRNA levels at 1.96 uM after 6 hrs by qPCR analysis; format: functional
[19] = system: Keratinocyte; experiment: Effect on pro-inflammatory related gene expression in non-diabetic young human primary keratinocytes assessed as IL6 mRNA levels at 1.96 uM after 6 hrs by qPCR analysis; format: functional
[20] = system: Fibroblast; experiment: Effect on pro-inflammatory related gene expression in non-diabetic adult human primary fibroblasts assessed as IL6 mRNA levels at 9.81 uM after 6 hrs by qPCR analysis; format: functional
[21] = system: Fibroblast; experiment: Effect on transcription factor related gene expression in non-diabetic young human primary fibroblasts assessed as JUN mRNA levels at 9.81 uM after 6 hrs by qPCR analysis; format: functional
[22] = system: Keratinocyte; experiment: Effect on growth factor related gene expression in non-diabetic adult human primary keratinocytes assessed as PDGFB mRNA levels at 9.81 uM after 6 hrs by qPCR analysis; format: functional; in short: as §2
[23] = system: Keratinocyte; experiment: Effect on ECM related gene expression in non-diabetic adult human primary keratinocytes assessed as FBN1 mRNA levels at 9.81 uM after 6 hrs by qPCR analysis; format: functional; in short: as §1
[24] = system: Fibroblast; experiment: Effect on antiinflammatory related gene expression in non-diabetic young human primary fibroblasts assessed as NFKBIA mRNA levels at 1.96 uM after 6 hrs by qPCR analysis; format: functional
In short: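 Primary dermal fibroblasts from one nondiabetic young, one nondiabetic adult and one diabetic adult donor; 320 000 cells per sample, 6 h at 1.96 or 9.81 μM. RNA measured on a high-throughput qPCR chip. Fold change versus 0.1% DMSO control, four independent experiments, SD, one-way ANOVA with Bonferroni post-test.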

[25] = system: Fibroblast; experiment: Effect on transcription factor related gene expression in diabetic adult human primary fibroblasts assessed as JUN mRNA levels at 9.81 uM after 6 hrs by qPCR analysis; format: functional
[26] = system: Keratinocyte; experiment: Effect on antiinflammatory related gene expression in non-diabetic adult human primary keratinocytes assessed as NFKBIA mRNA levels at 1.96 uM after 6 hrs by qPCR analysis; format: functional; in short: as §1
[27] = system: Fibroblast; experiment: Effect on antioxidant related gene expression in non-diabetic young human primary fibroblasts assessed as NFE2L2 mRNA levels at 9.81 uM after 6 hrs by qPCR analysis; format: functional

Transforming protein RhoA (Homo sapiens), sequence (P61586 whole entry): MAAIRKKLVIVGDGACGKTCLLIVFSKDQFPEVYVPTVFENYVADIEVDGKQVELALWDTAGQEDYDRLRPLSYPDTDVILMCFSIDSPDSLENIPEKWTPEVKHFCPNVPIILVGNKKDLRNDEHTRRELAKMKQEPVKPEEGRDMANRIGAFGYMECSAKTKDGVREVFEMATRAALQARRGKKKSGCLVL

C=C(C)[C@@H]1CC[C@]2(CO)CC[C@]3(C)[C@H](CC[C@@H]4[C@@]5(C)CC[C@H](O)C(C)(C)[C@@H]5CC[C@]43C)[C@@H]12 [BETULIN]
fold change (FC) [1]: 1.6
fold change (FC) [2]: 1.2
fold change (FC) [3]: 0.8
Activity [4]: Active
fold change (FC) [5]: 1
fold change (FC) [6]: 4.8
fold change (FC) [7]: 1.1
fold change (FC) [8]: 1.4
fold change (FC) [9]: 1.9
fold change (FC) [10]: 1.6
fold change (FC) [11]: 2.2
fold change (FC) [12]: 12.1
fold change (FC) [13]: 1
fold change (FC) [14]: 1
fold change (FC) [15]: 1
fold change (FC) [16]: 1
fold change (FC) [17]: 63
fold change (FC) [18]: 702
fold change (FC) [19]: 3.6
fold change (FC) [20]: 246
fold change (FC) [21]: 1.6
fold change (FC) [22]: 0.9
fold change (FC) [23]: 0.7
fold change (FC) [24]: 2.9
fold change (FC) [25]: 1.2
fold change (FC) [26]: 1.4
fold change (FC) [27]: 1.4
